Reference: ChEMBL document CHEMBL5058577, “EUbOPEN Chemogenomics Library 2 (Multiplex)” (2022)

System: U2OS
Assay: Multiplex assay against U2OS
Assay type: toxicity, cell-based
Details: human
How it was run: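 With compound added, live cells were imaged on a CQ1 microscope at 37°C and 5% CO2; staining with Hoechst33342, BioTracker Green Microtubule Cytoskeleton Dye, MitoTracker Red and Annexin V Alexa Fluor 680 had been done at seeding. The CellPathfinder machine-learning gating scheme split cells into Hoechst high-intensity objects or normal cells, normal cells into healthy, pyknosed or fragmented nuclei, and pyknosed cells into mitotic or apoptotic. The tubulin, mitochondrial-mass and membrane-permeability phenotypes are per cents of healthy-nucleus cells.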

[1] = 12 h, 1 µM, compound concentration 1 uM, replicate 1
[2] = 12 h, 1 µM, compound concentration 1 uM, replicate 2
[3] = 12 h, 10 µM, compound concentration 10 uM, replicate 1
[4] = 12 h, 10 µM, compound concentration 10 uM, replicate 2
[5] = 24 h, 1 µM, compound concentration 1 uM, replicate 1
[6] = 24 h, 1 µM, compound concentration 1 uM, replicate 2
[7] = 24 h, 10 µM, compound concentration 10 uM, replicate 1
[8] = 24 h, 10 µM, compound concentration 10 uM, replicate 2
[9] = 48 h, 1 µM, compound concentration 1 uM, replicate 1
[10] = 48 h, 1 µM, compound concentration 1 uM, replicate 2
[11] = 48 h, 10 µM, compound concentration 10 uM, replicate 1
[12] = 48 h, 10 µM, compound concentration 10 uM, replicate 2

C[C@H](NC(=O)CNC(=O)c1cccc(Cl)c1)c1ccccc1
Population Apoptotic (%) [1]: 78%
Population Fragmented Nuclei (%) [1]: 26%
Population Healthy Nuclei (%) [1]: 61%
Population Hoechst High Intensity Objects (%) [1]: 3%
Population Membrane Permeable-Phenotype (%) [1]: 6%
Population Mitochondria Different-Phenotype (%) [1]: 4%
Population Mitotic Cells (%) [1]: 21%
Population Normal (%) [1]: 96%
Population Pyknosed Nuclei (%) [1]: 12%
Population Tubulin-Different-Phenotype (%) [1]: 2%
Total Cell Count [1]: 242
Population Apoptotic (%) [2]: 71%
Population Fragmented Nuclei (%) [2]: 20%
Population Healthy Nuclei (%) [2]: 68%
Population Membrane Permeable-Phenotype (%) [2]: 8%
Population Mitochondria Different-Phenotype (%) [2]: 2%
Population Mitotic Cells (%) [2]: 28%
Population Pyknosed Nuclei (%) [2]: 11%
Total Cell Count [2]: 124
Population Apoptotic (%) [3]: 68%
Population Fragmented Nuclei (%) [3]: 24%
Population Healthy Nuclei (%) [3]: 63%
Population Hoechst High Intensity Objects (%) [3]: 2%
Population Membrane Permeable-Phenotype (%) [3]: 9%
Population Mitochondria Different-Phenotype (%) [3]: 3%
Population Mitotic Cells (%) [3]: 31%
Population Normal (%) [3]: 97%
Population Pyknosed Nuclei (%) [3]: 11%
Population Tubulin-Different-Phenotype (%) [3]: 4%
Total Cell Count [3]: 198
Population Apoptotic (%) [4]: 66%
Population Fragmented Nuclei (%) [4]: 13%
Population Healthy Nuclei (%) [4]: 82%
Population Hoechst High Intensity Objects (%) [4]: 0%
Population Membrane Permeable-Phenotype (%) [4]: 2%
Population Mitotic Cells (%) [4]: 33%
Population Normal (%) [4]: 100%
Population Pyknosed Nuclei (%) [4]: 4%
Population Tubulin-Different-Phenotype (%) [4]: 2%
Total Cell Count [4]: 150
Population Apoptotic (%) [5]: 79%
Population Fragmented Nuclei (%) [5]: 19%
Population Healthy Nuclei (%) [5]: 71%
Population Hoechst High Intensity Objects (%) [5]: 2%
Population Membrane Permeable-Phenotype (%) [5]: 7%
Population Mitochondria Different-Phenotype (%) [5]: 2%
Population Mitotic Cells (%) [5]: 20%
Population Normal (%) [5]: 97%
Population Pyknosed Nuclei (%) [5]: 8%
Population Tubulin-Different-Phenotype (%) [5]: 2%
Total Cell Count [5]: 275
Population Apoptotic (%) [6]: 88%
Population Healthy Nuclei (%) [6]: 69%
Population Membrane Permeable-Phenotype (%) [6]: 4%
Population Mitochondria Different-Phenotype (%) [6]: 4%
Population Mitotic Cells (%) [6]: 11%
Population Pyknosed Nuclei (%) [6]: 10%
Population Tubulin-Different-Phenotype (%) [6]: 0%
Total Cell Count [6]: 168
Population Apoptotic (%) [7]: 90%
Population Fragmented Nuclei (%) [7]: 24%
Population Healthy Nuclei (%) [7]: 61%
Population Hoechst High Intensity Objects (%) [7]: 1%
Population Membrane Permeable-Phenotype (%) [7]: 6%
Population Mitochondria Different-Phenotype (%) [7]: 4%
Population Mitotic Cells (%) [7]: 9%
Population Normal (%) [7]: 98%
Population Pyknosed Nuclei (%) [7]: 13%
Population Tubulin-Different-Phenotype (%) [7]: 2%
Total Cell Count [7]: 239
Population Apoptotic (%) [8]: 71%
Population Fragmented Nuclei (%) [8]: 12%
Population Healthy Nuclei (%) [8]: 83%
Population Membrane Permeable-Phenotype (%) [8]: 4%
Population Mitochondria Different-Phenotype (%) [8]: 2%
Population Mitotic Cells (%) [8]: 28%
Population Pyknosed Nuclei (%) [8]: 3%
Population Tubulin-Different-Phenotype (%) [8]: 3%
Total Cell Count [8]: 189
Population Apoptotic (%) [9]: 74%
Population Fragmented Nuclei (%) [9]: 18%
Population Healthy Nuclei (%) [9]: 71%
Population Hoechst High Intensity Objects (%) [9]: 3%
Population Membrane Permeable-Phenotype (%) [9]: 6%
Population Mitochondria Different-Phenotype (%) [9]: 3%
Population Mitotic Cells (%) [9]: 25%
Population Normal (%) [9]: 96%
Population Pyknosed Nuclei (%) [9]: 10%
Population Tubulin-Different-Phenotype (%) [9]: 1%
Total Cell Count [9]: 401
Population Apoptotic (%) [10]: 100%
Population Fragmented Nuclei (%) [10]: 17%
Population Healthy Nuclei (%) [10]: 70%
Population Hoechst High Intensity Objects (%) [10]: 2%
Population Membrane Permeable-Phenotype (%) [10]: 4%
Population Mitotic Cells (%) [10]: 0%
Population Normal (%) [10]: 97%
Population Pyknosed Nuclei (%) [10]: 11%
Population Tubulin-Different-Phenotype (%) [10]: 2%
Total Cell Count [10]: 205
Population Apoptotic (%) [11]: 81%
Population Fragmented Nuclei (%) [11]: 19%
Population Healthy Nuclei (%) [11]: 73%
Population Hoechst High Intensity Objects (%) [11]: 2%
Population Membrane Permeable-Phenotype (%) [11]: 6%
Population Mitochondria Different-Phenotype (%) [11]: 2%
Population Mitotic Cells (%) [11]: 18%
Population Normal (%) [11]: 97%
Population Pyknosed Nuclei (%) [11]: 7%
Population Tubulin-Different-Phenotype (%) [11]: 4%
Total Cell Count [11]: 311
Population Apoptotic (%) [12]: 100%
Population Fragmented Nuclei (%) [12]: 12%
Population Healthy Nuclei (%) [12]: 80%
Population Hoechst High Intensity Objects (%) [12]: 1%
Population Membrane Permeable-Phenotype (%) [12]: 4%
Population Mitochondria Different-Phenotype (%) [12]: 1%
Population Mitotic Cells (%) [12]: 0%
Population Normal (%) [12]: 98%
Population Tubulin-Different-Phenotype (%) [12]: 1%
Total Cell Count [12]: 279

COC(c1ccccc1)(c1ccccc1)[C@H](Oc1nc(C)cc(C)n1)C(=O)O [AMBRISENTAN]
Population Apoptotic (%) [1]: 95%
Population Fragmented Nuclei (%) [1]: 26%
Population Healthy Nuclei (%) [1]: 62%
Population Hoechst High Intensity Objects (%) [1]: 2%
Population Membrane Permeable-Phenotype (%) [1]: 3%
Population Mitochondria Different-Phenotype (%) [1]: 0%
Population Mitotic Cells (%) [1]: 4%
Population Normal (%) [1]: 97%
Population Pyknosed Nuclei (%) [1]: 10%
Population Tubulin-Different-Phenotype (%) [1]: 1%
Total Cell Count [1]: 209
Population Apoptotic (%) [2]: 100%
Population Fragmented Nuclei (%) [2]: 21%
Population Healthy Nuclei (%) [2]: 72%
Population Membrane Permeable-Phenotype (%) [2]: 8%
Population Mitochondria Different-Phenotype (%) [2]: 3%
Population Mitotic Cells (%) [2]: 0%
Population Pyknosed Nuclei (%) [2]: 5%
Total Cell Count [2]: 87
Population Apoptotic (%) [3]: 61%
Population Fragmented Nuclei (%) [3]: 28%
Population Healthy Nuclei (%) [3]: 63%
Population Hoechst High Intensity Objects (%) [3]: 2%
Population Membrane Permeable-Phenotype (%) [3]: 4%
Population Mitochondria Different-Phenotype (%) [3]: 2%
Population Mitotic Cells (%) [3]: 38%
Population Normal (%) [3]: 97%
Population Pyknosed Nuclei (%) [3]: 7%
Population Tubulin-Different-Phenotype (%) [3]: 1%
Total Cell Count [3]: 232
Population Apoptotic (%) [4]: 100%
Population Fragmented Nuclei (%) [4]: 19%
Population Healthy Nuclei (%) [4]: 72%
Population Hoechst High Intensity Objects (%) [4]: 0%
Population Mitochondria Different-Phenotype (%) [4]: 0%
Population Mitotic Cells (%) [4]: 0%
Population Normal (%) [4]: 99%
Population Tubulin-Different-Phenotype (%) [4]: 0%
Total Cell Count [4]: 104
Population Apoptotic (%) [5]: 95%
Population Fragmented Nuclei (%) [5]: 27%
Population Healthy Nuclei (%) [5]: 63%
Population Hoechst High Intensity Objects (%) [5]: 0%
Population Membrane Permeable-Phenotype (%) [5]: 4%
Population Mitochondria Different-Phenotype (%) [5]: 1%
Population Mitotic Cells (%) [5]: 4%
Population Normal (%) [5]: 99%
Population Pyknosed Nuclei (%) [5]: 8%
Population Tubulin-Different-Phenotype (%) [5]: 1%
Total Cell Count [5]: 248
Population Apoptotic (%) [6]: 100%
Population Fragmented Nuclei (%) [6]: 23%
Population Healthy Nuclei (%) [6]: 66%
Population Membrane Permeable-Phenotype (%) [6]: 1%
Population Mitochondria Different-Phenotype (%) [6]: 2%
Population Mitotic Cells (%) [6]: 0%
Population Pyknosed Nuclei (%) [6]: 10%
Total Cell Count [6]: 111
Population Apoptotic (%) [7]: 84%
Population Fragmented Nuclei (%) [7]: 25%
Population Healthy Nuclei (%) [7]: 65%
Population Hoechst High Intensity Objects (%) [7]: 1%
Population Membrane Permeable-Phenotype (%) [7]: 7%
Population Mitochondria Different-Phenotype (%) [7]: 2%
Population Mitotic Cells (%) [7]: 16%
Population Normal (%) [7]: 98%
Population Pyknosed Nuclei (%) [7]: 9%
Population Tubulin-Different-Phenotype (%) [7]: 3%
Total Cell Count [7]: 273
Population Apoptotic (%) [8]: 80%
Population Fragmented Nuclei (%) [8]: 13%
Population Healthy Nuclei (%) [8]: 77%
Population Hoechst High Intensity Objects (%) [8]: 0%
Population Mitotic Cells (%) [8]: 20%
Population Normal (%) [8]: 100%
Population Pyknosed Nuclei (%) [8]: 8%
Population Tubulin-Different-Phenotype (%) [8]: 5%
Total Cell Count [8]: 115
Population Apoptotic (%) [9]: 89%
Population Fragmented Nuclei (%) [9]: 17%
Population Healthy Nuclei (%) [9]: 70%
Population Hoechst High Intensity Objects (%) [9]: 2%
Population Membrane Permeable-Phenotype (%) [9]: 2%
Population Mitochondria Different-Phenotype (%) [9]: 1%
Population Mitotic Cells (%) [9]: 10%
Population Normal (%) [9]: 97%
Population Pyknosed Nuclei (%) [9]: 11%
Population Tubulin-Different-Phenotype (%) [9]: 0%
Total Cell Count [9]: 333
Population Apoptotic (%) [10]: 93%
Population Healthy Nuclei (%) [10]: 72%
Population Membrane Permeable-Phenotype (%) [10]: 0%
Population Mitotic Cells (%) [10]: 6%
Population Pyknosed Nuclei (%) [10]: 10%
Total Cell Count [10]: 151
Population Apoptotic (%) [11]: 87%
Population Fragmented Nuclei (%) [11]: 21%
Population Healthy Nuclei (%) [11]: 68%
Population Hoechst High Intensity Objects (%) [11]: 3%
Population Membrane Permeable-Phenotype (%) [11]: 4%
Population Mitochondria Different-Phenotype (%) [11]: 2%
Population Mitotic Cells (%) [11]: 12%
Population Normal (%) [11]: 96%
Population Pyknosed Nuclei (%) [11]: 10%
Population Tubulin-Different-Phenotype (%) [11]: 3%
Total Cell Count [11]: 388
Population Apoptotic (%) [12]: 81%
Population Fragmented Nuclei (%) [12]: 13%
Population Healthy Nuclei (%) [12]: 79%
Population Hoechst High Intensity Objects (%) [12]: 0%
Population Membrane Permeable-Phenotype (%) [12]: 2%
Population Mitochondria Different-Phenotype (%) [12]: 0%
Population Mitotic Cells (%) [12]: 18%
Population Normal (%) [12]: 100%
Population Pyknosed Nuclei (%) [12]: 6%
Population Tubulin-Different-Phenotype (%) [12]: 2%
Total Cell Count [12]: 174
